Source: PMC6452895 (ChemMedChem, 2019)

How the values were obtained:
ASPC1 = assay: Growth inhibition; type: cell-based, human; settings: ASPC1, pancreatic cancer, K-Ras G12D
Summary of the method: (§1)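 Cancer cell lines were treated with test compound for growth inhibition. Each GI50 is the average of three independent experiments, each run in duplicate.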

MDA-MB-231 = assay: Growth inhibition; type: cell-based, human; settings: MDA-MB-231, breast cancer, K-Ras G13D
Summary of the method: as §1

HME1 = assay: Growth inhibition; type: cell-based, human; settings: HME1, normal mammary epithelial cells, K-Ras WT
Summary of the method: (§2)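 GI50 determined for growth of the test compound's target cells; values averaged across three independent experiments, each run in duplicate.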

HCT116 = assay: Growth inhibition; type: cell-based, human; settings: HCT116, colon cancer, K-Ras G13D
Summary of the method: as §1

SIRT3 = biological target: T1, SIRT3 (Homo sapiens, UniProt Q9NTG7); assay: In vitro SIRT3 deacetylation inhibition, H3K9-Ac peptide substrate; type: biochemical; settings: read-out: SIRT3 Deacetylation IC50, with 15 min pre-incubation
T1 sequence (Q9NTG7 1-399): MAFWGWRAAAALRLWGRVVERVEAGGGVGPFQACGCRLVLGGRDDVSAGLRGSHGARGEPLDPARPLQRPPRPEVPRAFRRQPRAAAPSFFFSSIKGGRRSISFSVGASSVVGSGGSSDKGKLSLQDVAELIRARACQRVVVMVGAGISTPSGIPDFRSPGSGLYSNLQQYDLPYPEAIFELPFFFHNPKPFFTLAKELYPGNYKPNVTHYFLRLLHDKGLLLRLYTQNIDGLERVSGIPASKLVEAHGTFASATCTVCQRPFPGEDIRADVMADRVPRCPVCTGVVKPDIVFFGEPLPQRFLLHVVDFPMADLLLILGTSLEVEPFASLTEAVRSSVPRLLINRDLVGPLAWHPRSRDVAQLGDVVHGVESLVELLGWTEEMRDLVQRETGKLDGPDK
Summary of the method: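 The enzyme was pre-incubated with NAD and test compound for 15 min, then substrate was added to start the deacetylation reaction. IC50 was determined under these pre-incubation conditions.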

NCI-H23 = assay: Growth inhibition; type: cell-based, human; settings: NCI-H23, lung cancer, K-Ras G12C
Summary of the method: as §1

MCF10A = assay: Growth inhibition; type: cell-based, human; settings: normal mammary epithelial cells, K-Ras WT
Summary of the method: as §2

CCCCCCCCCCCCCC(=S)NCCCCC(NC(=O)OCc1ccccc1)C(=O)Nc1ccccc1 (stereo not shown) [TM]
GI50 (ASPC1): 24 ± 5 µM | GI50 (MDA-MB-231): 13 ± 4 µM | GI50 (HME1): > 50 µM | GI50 (HCT116): 19 ± 1 µM | IC50 (SIRT3): > 50 µM | GI50 (NCI-H23): 29 ± 6 µM | GI50 (MCF10A): > 50 µM
